The values that follow come from ChEMBL document CHEMBL1821688, “Synthesis and biological evaluation of (±)-3-(2-(2-fluorobenzyloxy) naphthalen-6-yl)-2-aminopropanoic acid derivatives as novel PTP1B inhibitors” (Eur J Med Chem, 2011).

In general, IC50 refers to the concentration that inhibits the measured activity by half.

Active and inactive are the calls of the source. The rule behind the calls is not given here.

The target of assay [1] is T1, M-phase inducer phosphatase 2 (Homo sapiens, UniProt P30305).
T1 sequence (P30305 whole entry): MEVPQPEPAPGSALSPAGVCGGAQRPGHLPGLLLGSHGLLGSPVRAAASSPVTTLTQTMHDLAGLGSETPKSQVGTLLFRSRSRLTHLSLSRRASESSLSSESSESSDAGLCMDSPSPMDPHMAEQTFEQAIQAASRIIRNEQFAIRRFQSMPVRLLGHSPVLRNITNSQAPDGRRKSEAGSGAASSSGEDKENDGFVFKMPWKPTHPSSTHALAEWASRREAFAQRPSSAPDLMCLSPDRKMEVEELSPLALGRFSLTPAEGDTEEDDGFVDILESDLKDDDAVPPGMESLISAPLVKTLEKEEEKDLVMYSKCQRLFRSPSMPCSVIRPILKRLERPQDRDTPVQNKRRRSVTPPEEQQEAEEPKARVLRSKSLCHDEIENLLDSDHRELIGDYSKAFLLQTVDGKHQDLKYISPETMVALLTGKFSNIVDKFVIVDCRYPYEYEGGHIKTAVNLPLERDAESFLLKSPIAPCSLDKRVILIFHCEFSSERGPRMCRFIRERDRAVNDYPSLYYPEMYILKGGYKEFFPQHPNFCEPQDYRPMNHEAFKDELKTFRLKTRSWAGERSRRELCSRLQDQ
The assay can be described thus: Inhibition of human recombinant CDC25B. A digest of the protocol: (§1)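 IC50 values were obtained by regression analysis and reported as mean ± SD of three replicate determinations.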

In assay [2] the target is Receptor-type tyrosine-protein phosphatase F (Homo sapiens) (UniProt P10586). The assay can be described thus: Inhibition of human recombinant LAR at 20 ug/mL.
Assay [3] is described as follows: Selectivity ratio of IC50 for TCPTP to IC50 for PTP1B.
Assay [4] concerns the target Receptor-type tyrosine-protein phosphatase alpha (Homo sapiens) (UniProt P18433). Put plainly: Inhibition of human recombinant PTPalpha at 20 ug/mL.
Assay [5] has as its target T2, Tyrosine-protein phosphatase non-receptor type 1 (Homo sapiens, UniProt P18031).
T2 sequence (P18031 whole entry): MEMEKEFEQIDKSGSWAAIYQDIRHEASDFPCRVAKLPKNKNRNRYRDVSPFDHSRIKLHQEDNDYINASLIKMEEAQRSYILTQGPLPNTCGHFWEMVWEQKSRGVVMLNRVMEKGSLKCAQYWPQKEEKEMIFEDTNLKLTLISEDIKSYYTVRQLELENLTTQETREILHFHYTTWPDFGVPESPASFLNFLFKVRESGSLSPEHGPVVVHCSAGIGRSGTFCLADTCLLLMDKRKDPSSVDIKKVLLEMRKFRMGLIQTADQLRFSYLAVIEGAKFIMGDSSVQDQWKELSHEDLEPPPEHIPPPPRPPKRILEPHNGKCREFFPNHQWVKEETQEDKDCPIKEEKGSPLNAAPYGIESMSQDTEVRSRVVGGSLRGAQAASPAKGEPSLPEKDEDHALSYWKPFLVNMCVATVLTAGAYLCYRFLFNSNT
The assay can be described thus: Inhibition of PTP1B using p-nitrophenyl phosphate as substrate. The method, boiled down: as §1

Assay [6] addresses T3, Tyrosine-protein phosphatase non-receptor type 6 (Homo sapiens, UniProt P29350). The assay can be described thus: Inhibition of human recombinant SHP1 in Tris buffer at pH 8 using OMPF as substrate. The method, boiled down:
as §1

Assay [7] concerns the target T4, Tyrosine-protein phosphatase non-receptor type 2 (Homo sapiens, UniProt P17706).
T4 sequence (P17706 whole entry): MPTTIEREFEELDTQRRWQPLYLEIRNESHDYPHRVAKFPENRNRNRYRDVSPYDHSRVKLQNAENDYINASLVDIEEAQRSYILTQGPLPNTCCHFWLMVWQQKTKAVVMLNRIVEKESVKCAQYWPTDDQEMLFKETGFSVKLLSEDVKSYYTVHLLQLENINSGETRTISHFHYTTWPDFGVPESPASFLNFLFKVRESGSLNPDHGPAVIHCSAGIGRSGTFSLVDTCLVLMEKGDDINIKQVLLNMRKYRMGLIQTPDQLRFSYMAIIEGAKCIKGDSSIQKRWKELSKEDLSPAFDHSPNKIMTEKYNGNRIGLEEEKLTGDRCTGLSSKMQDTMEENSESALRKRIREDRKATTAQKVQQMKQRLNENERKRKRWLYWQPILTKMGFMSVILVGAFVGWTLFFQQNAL
Put plainly: Inhibition of TCPTP. A digest of the protocol:
as §1

Assay [8] has as its target T3, Tyrosine-protein phosphatase non-receptor type 6. Put plainly: Inhibition of human recombinant SHP1 in Tris buffer of pH 8 at 20 ug/mL.

Receptor-type tyrosine-protein phosphatase F (Homo sapiens), sequence (P10586 whole entry): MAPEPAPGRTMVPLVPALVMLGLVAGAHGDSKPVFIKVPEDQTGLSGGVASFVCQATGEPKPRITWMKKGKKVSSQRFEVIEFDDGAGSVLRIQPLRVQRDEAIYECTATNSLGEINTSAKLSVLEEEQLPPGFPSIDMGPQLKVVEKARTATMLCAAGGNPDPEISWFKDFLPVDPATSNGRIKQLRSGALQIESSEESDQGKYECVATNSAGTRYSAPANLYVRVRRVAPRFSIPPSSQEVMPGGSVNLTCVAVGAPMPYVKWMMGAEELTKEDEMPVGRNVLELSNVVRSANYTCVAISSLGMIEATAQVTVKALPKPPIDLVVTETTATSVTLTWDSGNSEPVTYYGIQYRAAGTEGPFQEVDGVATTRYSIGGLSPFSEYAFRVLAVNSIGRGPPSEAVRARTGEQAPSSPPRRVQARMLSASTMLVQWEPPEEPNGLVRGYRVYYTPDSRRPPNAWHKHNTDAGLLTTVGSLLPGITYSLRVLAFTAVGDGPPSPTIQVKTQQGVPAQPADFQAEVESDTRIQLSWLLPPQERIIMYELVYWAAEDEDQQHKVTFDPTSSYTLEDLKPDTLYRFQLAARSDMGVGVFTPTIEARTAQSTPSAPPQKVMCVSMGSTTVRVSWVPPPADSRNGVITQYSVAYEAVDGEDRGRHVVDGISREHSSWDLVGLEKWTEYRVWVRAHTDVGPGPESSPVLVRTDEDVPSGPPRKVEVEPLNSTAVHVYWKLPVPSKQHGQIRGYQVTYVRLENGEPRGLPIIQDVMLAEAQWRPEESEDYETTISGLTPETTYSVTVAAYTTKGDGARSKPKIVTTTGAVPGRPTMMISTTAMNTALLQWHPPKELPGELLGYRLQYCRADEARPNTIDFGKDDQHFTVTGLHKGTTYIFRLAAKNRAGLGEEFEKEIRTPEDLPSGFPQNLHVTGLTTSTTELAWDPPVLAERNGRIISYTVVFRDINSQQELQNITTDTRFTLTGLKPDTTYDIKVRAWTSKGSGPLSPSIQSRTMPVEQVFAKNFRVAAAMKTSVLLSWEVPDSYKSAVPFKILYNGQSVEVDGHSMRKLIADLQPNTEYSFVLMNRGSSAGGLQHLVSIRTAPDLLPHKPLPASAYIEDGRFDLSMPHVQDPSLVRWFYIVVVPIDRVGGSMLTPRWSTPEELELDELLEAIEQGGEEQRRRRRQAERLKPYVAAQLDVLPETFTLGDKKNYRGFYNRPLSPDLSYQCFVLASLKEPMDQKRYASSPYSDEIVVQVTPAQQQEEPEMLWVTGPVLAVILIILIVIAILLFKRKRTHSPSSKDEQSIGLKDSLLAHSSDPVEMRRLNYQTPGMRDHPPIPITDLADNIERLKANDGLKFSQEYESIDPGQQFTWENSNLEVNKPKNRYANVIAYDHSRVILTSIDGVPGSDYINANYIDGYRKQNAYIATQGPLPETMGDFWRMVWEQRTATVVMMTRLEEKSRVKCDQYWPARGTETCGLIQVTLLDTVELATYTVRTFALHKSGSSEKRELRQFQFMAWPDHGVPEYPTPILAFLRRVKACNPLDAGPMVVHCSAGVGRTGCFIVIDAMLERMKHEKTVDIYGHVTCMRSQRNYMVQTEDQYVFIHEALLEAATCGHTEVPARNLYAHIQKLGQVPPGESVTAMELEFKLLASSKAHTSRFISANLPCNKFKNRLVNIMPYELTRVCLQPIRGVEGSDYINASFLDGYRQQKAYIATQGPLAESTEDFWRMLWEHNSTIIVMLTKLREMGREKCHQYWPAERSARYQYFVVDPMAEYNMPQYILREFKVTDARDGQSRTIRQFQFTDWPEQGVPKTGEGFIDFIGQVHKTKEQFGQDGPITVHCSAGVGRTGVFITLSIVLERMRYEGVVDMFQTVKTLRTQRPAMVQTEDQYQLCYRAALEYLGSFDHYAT
Receptor-type tyrosine-protein phosphatase alpha (Homo sapiens), sequence (P18433 20-802 limits assumed): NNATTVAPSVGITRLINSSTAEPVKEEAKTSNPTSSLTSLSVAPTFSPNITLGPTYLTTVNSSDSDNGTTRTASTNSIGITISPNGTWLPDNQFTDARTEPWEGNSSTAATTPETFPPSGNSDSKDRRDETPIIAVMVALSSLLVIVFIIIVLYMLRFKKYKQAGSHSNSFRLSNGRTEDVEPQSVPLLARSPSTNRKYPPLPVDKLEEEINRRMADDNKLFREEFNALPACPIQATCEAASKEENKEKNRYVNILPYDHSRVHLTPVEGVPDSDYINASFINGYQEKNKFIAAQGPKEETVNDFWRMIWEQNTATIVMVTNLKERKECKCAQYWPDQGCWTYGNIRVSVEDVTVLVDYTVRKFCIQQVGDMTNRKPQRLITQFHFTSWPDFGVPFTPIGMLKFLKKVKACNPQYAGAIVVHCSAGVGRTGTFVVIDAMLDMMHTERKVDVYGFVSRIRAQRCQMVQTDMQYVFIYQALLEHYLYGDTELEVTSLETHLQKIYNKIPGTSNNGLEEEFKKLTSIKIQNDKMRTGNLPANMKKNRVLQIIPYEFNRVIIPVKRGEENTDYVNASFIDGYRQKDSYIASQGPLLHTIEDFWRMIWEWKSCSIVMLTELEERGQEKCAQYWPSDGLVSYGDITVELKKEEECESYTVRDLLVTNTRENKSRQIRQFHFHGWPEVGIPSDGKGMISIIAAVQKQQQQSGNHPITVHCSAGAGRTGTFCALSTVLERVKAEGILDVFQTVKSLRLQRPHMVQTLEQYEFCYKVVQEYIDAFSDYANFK
T3 sequence (P29350 whole entry): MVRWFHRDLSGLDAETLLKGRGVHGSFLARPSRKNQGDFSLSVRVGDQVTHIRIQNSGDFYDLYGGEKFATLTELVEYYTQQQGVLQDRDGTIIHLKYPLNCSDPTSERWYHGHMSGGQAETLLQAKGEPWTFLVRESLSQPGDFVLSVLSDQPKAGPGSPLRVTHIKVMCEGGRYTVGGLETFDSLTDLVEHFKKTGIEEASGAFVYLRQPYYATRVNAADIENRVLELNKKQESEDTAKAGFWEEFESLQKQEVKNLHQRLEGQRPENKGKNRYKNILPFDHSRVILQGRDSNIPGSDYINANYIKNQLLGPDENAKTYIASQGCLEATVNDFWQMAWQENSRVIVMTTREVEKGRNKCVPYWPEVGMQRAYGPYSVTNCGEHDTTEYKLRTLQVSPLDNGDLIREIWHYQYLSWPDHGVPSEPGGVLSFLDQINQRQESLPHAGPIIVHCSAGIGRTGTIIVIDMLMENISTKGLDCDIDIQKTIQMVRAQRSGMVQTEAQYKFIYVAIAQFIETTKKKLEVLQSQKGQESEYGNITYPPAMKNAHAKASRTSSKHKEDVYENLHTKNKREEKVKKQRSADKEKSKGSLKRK

As for `O=C(/C=C/c1ccccc1Br)NC(Cc1ccc2cc(OCc3ccccc3F)ccc2c1)C(=O)O` (racemic), the IC50 was found to be 2.89 µM in assay [1], 1.77 µM in assay [5], 11 µM in assay [6] and 4.66 µM in assay [7]. The inhibition entry in assay [2] and in assay [4] was “inactive” in each case. Further, the Ratio IC50 in assay [3] amounted to 1.
For `COc1ccc(/C=C/C(=O)NC(Cc2ccc3cc(OCc4ccccc4F)ccc3c2)C(=O)O)cc1OC` (racemic), the IC50 was determined as 7.04 µM in assay [1], 4.45 µM in assay [5] and 9.49 µM in assay [7]. In addition, the inhibition entry in assay [8], in assay [2] and in assay [4] was “inactive” in each case. Also, in assay [3], the Ratio IC50 is 1.
`O=C(/C=C/c1ccc(Br)cc1)NC(Cc1ccc2cc(OCc3ccccc3F)ccc2c1)C(=O)O` (racemic): the IC50 is 2.49 µM in assay [1], 1.57 µM in assay [5], 13 µM in assay [6] and 3.67 µM in assay [7]. Further, the inhibition result in assay [2] and in assay [4] was “inactive” in each case. Besides, the Ratio IC50 in assay [3] was found to be 1.
In turn, `C[C@H]1[C@H](C)CC[C@]2(C(=O)O)CC[C@]3(C)C(=CC[C@@H]4[C@@]5(C)CC[C@H](O)C(C)(C)[C@@H]5CC[C@]43C)[C@H]12` [URSOLIC ACID] had an IC50 in assay [7] of 6.7 µM.
Turning to `O=C(Cc1ccc(Cl)cc1)NC(Cc1ccc2cc(OCc3ccccc3F)ccc2c1)C(=O)O` (racemic), the IC50 amounted to 8.44 µM in assay [1], 7.91 µM in assay [5], 15.6 µM in assay [6] and 12.9 µM in assay [7]. Moreover, the inhibition result in assay [2] and in assay [4] was “inactive” in each case. Also, in assay [3], the Ratio IC50 turned out to be 1.
Turning to `Cc1ccc(/C=C/C(=O)NC(Cc2ccc3cc(OCc4ccccc4F)ccc3c2)C(=O)O)cc1` (racemic), the IC50 is 11.6 µM in assay [1], 6.48 µM in assay [5] and 18.2 µM in assay [7]. Besides, the inhibition result in assay [8], in assay [2] and in assay [4] was “inactive” each time. In assay [3], the Ratio IC50 was 1.
As to `NC(Cc1ccc2cc(OCc3ccccc3F)ccc2c1)C(=O)O` (racemic), the Ratio IC50 in assay [3] turned out to be 1. Moreover, the IC50 in assay [5] is 24.7 µM.
For `O=C(COc1ccc(Cl)cc1)NC(Cc1ccc2cc(OCc3ccccc3F)ccc2c1)C(=O)O` (racemic), the IC50 in assay [1] came out at 13.7 µM; in assay [5], 10.8 µM; in assay [7], 17.5 µM. The inhibition result in assay [8], in assay [2] and in assay [4] was “inactive” in each case. Moreover, in assay [3], the Ratio IC50 worked out at 1.
Regarding `O=C(/C=C/c1ccc(Cl)cc1)NC(Cc1ccc2cc(OCc3ccccc3F)ccc2c1)C(=O)O` (racemic), the IC50 in assay [1] came out at 2.63 µM; in assay [5], 2.59 µM; in assay [6], 16.3 µM; in assay [7] it was 4.33 µM. For the same compound, the inhibition entry in assay [2] and in assay [4] was “inactive” in each case. For the same compound, in assay [3], the Ratio IC50 turned out to be 1.
Turning to `COc1ccc(COc2ccc3cc(CC(NC(=O)c4ccccc4)C(=O)O)ccc3c2)cc1` (racemic), in assay [3], the Ratio IC50 worked out at 1. This compound showed a concentration for half-maximal inhibition (IC50) in assay [5] of 14.3 µM.
Take `O=C(/C=C/c1ccc(Cl)cc1Cl)NC(Cc1ccc2cc(OCc3ccccc3F)ccc2c1)C(=O)O` (racemic): the IC50 in assay [1] turned out to be 8.93 µM; in assay [5], 4.22 µM; in assay [6], 12.5 µM; in assay [7] it was 6.11 µM. The inhibition result in assay [2] and in assay [4] was “inactive” throughout. Further, the Ratio IC50 in assay [3] is 1.
In the case of `O=C(NC(Cc1ccc2cc(OCc3ccc(Cl)cc3)ccc2c1)C(=O)O)c1ccccc1` (racemic), the Ratio IC50 in assay [3] was determined as 1. Moreover, in assay [5], the midpoint of inhibition, the IC50, lay at 21.7 µM.
Take `O=C(NC(Cc1ccc2cc(O)ccc2c1)C(=O)O)c1ccccc1` (racemic): in assay [3], the Ratio IC50 was 1. For the same compound, the IC50 in assay [5] is > 300 µM.
Regarding `O=C(/C=C/c1ccccc1F)NC(Cc1ccc2cc(OCc3ccccc3F)ccc2c1)C(=O)O` (racemic), the IC50 in assay [1] came to 4.58 µM; in assay [5] it was 2.49 µM; in assay [6], 9.84 µM; in assay [7], 3.02 µM. Moreover, the inhibition entry in assay [2] and in assay [4] was “inactive” in each case. For the same compound, the Ratio IC50 in assay [3] is 1.
In the case of `CC(C)(C)OC(=O)NC(Cc1ccc2cc(O)ccc2c1)C(=O)O` (racemic), the Ratio IC50 in assay [3] was 1. In assay [5], the IC50 is > 300 µM.
Take `O=C(CCc1ccccc1)NC(Cc1ccc2cc(OCc3ccccc3F)ccc2c1)C(=O)O` (racemic): the IC50 stood at 15.2 µM in assay [1], 11.4 µM in assay [5] and 27.3 µM in assay [7]. Besides, the inhibition entry in assay [8], in assay [2] and in assay [4] was “inactive” each time.
With `O=C(/C=C/c1ccc(F)cc1)NC(Cc1ccc2cc(OCc3ccccc3F)ccc2c1)C(=O)O` (racemic), the IC50 was found to be 6.6 µM in assay [1], 3.38 µM in assay [5], 18.5 µM in assay [6] and 5.96 µM in assay [7]. The inhibition result in assay [2] and in assay [4] was “inactive” in each case. The Ratio IC50 in assay [3] came out at 1.
Turning to `O=C(/C=C/c1ccc(Cl)c(Cl)c1)NC(Cc1ccc2cc(OCc3ccccc3F)ccc2c1)C(=O)O` (racemic), the IC50 turned out to be 5.63 µM in assay [1], 4.71 µM in assay [5], 10.7 µM in assay [6] and 15.3 µM in assay [7]. The inhibition entry in assay [2] and in assay [4] was “inactive” in each case.
Regarding `O=C(/C=C/c1cccc(Cl)c1)NC(Cc1ccc2cc(OCc3ccccc3F)ccc2c1)C(=O)O` (racemic), the IC50 was 5.35 µM in assay [1], 4 µM in assay [5], 13.2 µM in assay [6] and 7.24 µM in assay [7]. The inhibition result in assay [2] and in assay [4] was “inactive” in each case. In addition, the Ratio IC50 in assay [3] was 1.
Turning to `COc1cccc(/C=C/C(=O)NC(Cc2ccc3cc(OCc4ccccc4F)ccc3c2)C(=O)O)c1` (racemic), the IC50 came out at 10.7 µM in assay [1], 8.15 µM in assay [5], 16.4 µM in assay [6] and 15.2 µM in assay [7]. Besides, the inhibition result in assay [2] and in assay [4] was “inactive” in each case. The Ratio IC50 in assay [3] was found to be 1.
Consider `O=C(/C=C/c1cccc(F)c1)NC(Cc1ccc2cc(OCc3ccccc3F)ccc2c1)C(=O)O` (racemic), for which the IC50 in assay [1] was 5.13 µM; in assay [5] it was 2.79 µM; in assay [6] it was 26.5 µM; in assay [7], 6.08 µM. Also, the inhibition entry in assay [2] and in assay [4] was “inactive” throughout. Further, the Ratio IC50 in assay [3] came out at 1.
For the compound `O=C(/C=C/c1ccccc1)NC(Cc1ccc2cc(OCc3ccccc3F)ccc2c1)C(=O)O` (racemic), the IC50 amounted to 14.7 µM in assay [1], 8.88 µM in assay [5] and 18.9 µM in assay [7]. In addition, the inhibition result in assay [8], in assay [2] and in assay [4] was “inactive” in each case.
In the case of `CC(C)(C)OC(=O)NC(Cc1ccc2cc(OCc3ccccc3F)ccc2c1)C(=O)O` (racemic), the Ratio IC50 in assay [3] came to 1. Moreover, the half-maximal inhibitory concentration (IC50) in assay [5] worked out at 11.1 µM.
